Screening data as filed in PubChem BioAssay.
Shown are actives, neighbours in structure and some others; about 3.6% of the full set was active somewhere.
Yeast growth inh – growth inhibitors of yeast BB579 in restrictive medium, primary screen, yeast lifespan-shortening project, S. cerevisiae | AID 804, 2007 | OD615, 48 h | 140,000 compounds, 0.51% hits | inhibition, % at 10 µM;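 active means inhibition above a set limit, 3 SD over the mean compound inhibition, cut at about 44% in these data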
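System: Saccharomyces cerevisiae DeaD strain BB579, replicative lifespan model yeast. Buffer or medium: restrictive glucose-based CSMM-D medium. Doses: one dose, 10 µM compound with 0.25% DMSO. Timing: 4 h preincubation and 48 h exposure at 30 °C. Detection: turbidity as optical density at 615 nm. Benchmarks: amphotericin B 10 µg/mL, positive.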
Measles CPE – compounds protecting cells from measles virus cytopathic effect, primary screen, measles RdRp inhibitor project, single point, MLSMR library, absorbance; Measles virus-infected cells, CPE protection; protection (pct of control), % at 4 µM; 140,000 compounds, 1.5% hits; in the data active means protection mostly above about 24%, no sharp cut-off; inactive means mostly below about 26%
Phagocyt inh – inhibitors of macrophage phagocytosis, primary screen, imaging, J774A.1 cells, IgG beads; J774A.1 macrophage IgG-bead phagocytosis; inhibition, % at 5 µM; 110,000 compounds, 0.07% hits;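 active means inhibition above the mean of the plate negative controls plus 5 SD, cut at about 13% in these data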;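 further: phagocytic index as fraction of beads internalized from green versus red external bead signal; plate controls were DMSO negative control for no effect and cytochalasin-D positive control for full effect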
RAM network inh – inhibitors of the yeast RAM network, primary screen, dse1pr::URA3 reporter, 5-FOA selection; S. cerevisiae dse1pr::URA3 reporter, 5-FOA growth OD615, 2 d; analog-sensitive cbk1-as2 kinase mutant strain; inhibition, % at 50 µM; 190,000 compounds, 1.8% hits; AID 868, 2007;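 active means inhibition above a set limit, 3 SD over mean compound inhibition, cut at about 8.4% in these data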;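 further: 0% = DMSO-only wells with no growth and 100% = 10 µM 1-NA-PP1 full growth; inhibition rescues growth on 5-FOA so higher OD means more RAM inhibition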
Yeast life ext – compounds extending yeast replicative lifespan, primary screen, S. cerevisiae, OD615. 130,000 compounds, 0.68% hits. inhibition of the nicotinamide effect, % at 10 µM. S. cerevisiae growth with nicotinamide; deaD strain in restrictive glucose medium;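 active means inhibition above a set limit, placed 3 SD over the median of all compounds, cut at about 26% in these data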;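 further: 0% = nicotinamide-treated wells and 100% = cells grown without nicotinamide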
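Assay system: engineered S. cerevisiae DeaD replicative-lifespan strain, galactose-grown log-phase cells; medium: restrictive CSMM-D dextrose medium; also added: nicotinamide, 1.5 mM, co-present with compound; schedule: 48 h compound exposure at 30 °C, humidified; detection: absorbance at 615 nm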
Numbers without * were called inactive; · = no result given; + = active, no number; [ ] = remark or other dose.

SMILES | Yeast growth inh | Measles CPE | Phagocyt inh | RAM network inh | Yeast life ext
CC(C)(C)c1nnc(N/N=C/c2cc(Br)ccc2O)n(N)c1=O | 53.0* | 1.2 | -10.8 | -0.4 | -0.7
COC(=O)CSc1nc(-c2ccccc2)cc(-c2ccco2)c1C#N | -10.4 | 4.2 | 3.0 | 9.7* | -19.2
Cc1ccc(OCc2nc3c4c(ncn3n2)-c2ccccc2CC42CCCC2)cc1 | -1.7 | 10.1 | -11.6 | 10.1* | -4.2
COC(=O)c1ccc2[nH]c(C)c(CN3CCCC3)c(=O)c2c1 | -20.9 | 48.2* | -0.4 | 2.5 | -6.2
COc1ccc(OC)c(NC(=O)CC(NC(C)=O)c2ccccc2)c1 (stereo not given) | · | · | · | 0.5 | ·
COc1cc(CNCCN2CCOCC2)ccc1OCc1cccc(Cl)c1 | 52.5* | 5.5 | -1.3 | -0.1 | -15.3
Nc1cc(Oc2ccc(F)cc2F)cc([N+](=O)[O-])c1 | · | · | · | 1.8 | ·
Cc1nn(CC#N)c(=O)n1-c1cccc(F)c1 | -30.5 | 10.5 | -0.2 | -1.6 | -4.1
CCN(CC(=O)Nc1ccc(NC(C)=O)cc1)C(=O)COc1ccc(C(=O)c2ccccc2)cc1 | -23.7 | 3.7 | -1.2 | 0.4 | 3.4
Cc1ccccc1/C=N/Nc1ccnc2cc(Cl)ccc12 | -34.3 | 0.6 | 0.1 | 2.0 | -4.3
CC(=O)Nc1ccc(-c2csc(NC(=O)C3CCN(S(=O)(=O)c4cccs4)CC3)n2)cc1 | -41.2 | 67.9* | 3.0 | 3.2 | 2.9
Cc1cccc(C)c1NC(=O)c1sccc1SCc1cccc(C(F)(F)F)c1 | -22.4 | 7.5 | · | 11.0* | -1.1
Cc1ccc(O)c(-c2cc(C(F)(F)C(F)F)nc(-c3ccccc3)n2)c1 | -13.8 | 12.2 | · | 9.6* | 6.3
COc1cccc(-n2nc(C(=O)N3CC(C)CC(C)C3)c3ccccc3c2=O)c1 (stereo not given) | -48.1 | 19.7 | -0.4 | 2.0 | 17.3
Cc1ccccc1OCCSc1nnc(-c2cccnc2)n1N | -22.5 | 3.3 | -5.2 | 3.5 | -1.7
COC(=O)CCCCC1SCC(NC(=O)c2ccccc2)C1OC(C)=O (stereo not given) | · | · | · | 9.2* | ·
Oc1ccc(NCc2ccccc2OCc2ccccc2F)cc1 | -28.1 | 14.5 | -3.7 | 4.1 | 27.0*
Cc1oc2c(c1C(=O)c1ccccc1)C(=O)C(=O)c1ccccc1-2 | 0.9 | -1.3 | · | 1.8 | -23.8
CCN(CC)c1ccc(/C=C(\C#N)c2ccccn2)cc1 | -23.3 | 5.8 | 0.8 | 0.0 | -1.4
COc1ccc(/C=C2/N=C(SCC(=O)Nc3cc(C)on3)N(c3ccccc3)C2=O)cc1 | -43.0 | 11.4 | -8.8 | 5.4 | 2.1
Cc1ccc(N(CCCCN2C(=O)c3ccccc3C2=O)C(=O)c2ccc(Cl)s2)cc1 | -4.7 | 10.5 | -7.2 | 4.1 | 0.6
O=c1oc2ccccc2c2c1ncn2C1CCCCC1 | -23.1 | 38.1* | -5.2 | 5.0 | -10.6
Cn1c(=O)c2c(=O)cc(NNC(=O)C(C)(C)C)[nH]c2n(C)c1=O | -1.5 | 17.5 | -4.2 | -0.1 | 27.9*
CCCc1nn(C)c(C(=O)Nc2cccc(Cl)c2)c1Cl | -20.1 | 27.0 | -4.3 | 2.7 | -5.6
Cc1cccc(OCc2nc3c4c(ncn3n2)-c2ccccc2CC42CCCC2)c1 | -25.6 | 13.5 | · | 9.2* | 6.7
SMILES | Yeast growth inh | Measles CPE | Phagocyt inh | RAM network inh | Yeast life ext
CN(C(=O)c1c(Cl)nc2sccn12)C1CCCCC1 | -62.2 | 23.3* | 3.3 | 0.7 | 1.9
COc1ccc(-c2nc3ncnn3cc2C)cc1F | · | · | · | 2.6 | ·
O=C(O)CCc1ccc(-c2cccs2)n1NC(=O)c1ccc(Cl)cc1Cl | 0.9 | 18.2 | 0.0 | 2.4 | 0.8
O=C(NCCO)/C(=C\c1ccc([N+](=O)[O-])o1)NC(=O)c1ccccc1 | · | · | · | -0.4 | ·
O=C(NCC1CCCO1)C(=O)c1c[nH]c2ccccc12 (stereo not given) | · | · | · | 1.8 | ·
Cc1cc(NC(=O)c2cccs2)ncc1NC(=O)c1cccc(F)c1 | · | · | · | 0.8 | ·
CC(C)c1ccc2c(c1)C1(NN=C(c3ccccc3)S1)C(=O)N2 (stereo not given) | 78.2* | 6.2 | · | 1.6 | ·
CC(O/N=C\c1ccccc1O)C(=O)Nc1ccccc1C(=O)N1CCOCC1 (stereo not given) | -13.6 | 8.3 | -1.5 | 1.1 | 0.0
CCn1c(Cc2cccs2)nnc1SCC(=O)NC(C)(C)C | · | · | · | 0.4 | ·
CCN1C(=O)/C(=C\C=C\c2ccccc2[N+](=O)[O-])SC1=S | · | · | · | 8.6* | ·
O=S(=O)(NC1CCCC1)c1ccc(S(=O)(=O)N(Cc2cccs2)CC2CCCO2)cc1 (stereo not given) | -49.8 | 3.3 | -0.1 | 9.6* | -8.2
O=C(NC(=S)Nc1ccc2oc(-c3cccnc3)nc2c1)c1cccc(Cl)c1 | -9.8 | 11.1 | · | 0.8 | -0.9
Cn1c(=O)c2c(nc(Br)n2Cc2ccc3ccccc3c2)n(C)c1=O | -7.0 | 9.0 | -0.6 | 4.5 | 38.4*
COC(=O)c1ccc(OC)c(CSc2nnc(COc3ccc(Cl)cc3)o2)c1 | -34.3 | 8.8 | · | 9.7* | -5.6
CCN(CC)c1ccc(/C=C2\CCC(/C=C(\C#N)C(=O)Nc3ccccc3F)=C2N2CCOCC2)cc1 | -62.8 | 9.3 | +[fluoresces] | 6.6 | -1.3
Cc1ccc(/C=N/Nc2ccnc3cc(Cl)ccc23)c(C)c1 | 67.5* | 14.1 | -2.9 | 3.5 | -5.7
CCOc1cc(-c2nc(-c3ccc(OC)cc3)no2)cc(OCC)c1OCC | -63.0 | 10.1 | 0.9 | 9.6* | 5.1
O=C(NCc1ccccc1Cl)C1CCN(C(=O)c2sccc2-n2cccc2)CC1 | -28.7 | 9.2 | 0.0 | 8.9* | -1.0
O=S(=O)(CC(CN1CCCCC1)N1CCCCC1)c1ccc2ccccc2c1 (stereo not given) | · | · | · | 1.1 | ·
O=C(CCCN1C(=O)/C(=C/c2cccs2)SC1=S)NNC(=O)c1ccncc1 | · | · | · | 1.6 | ·
CC(C)(C)NC(=O)CN(C(=O)CNC(=O)c1cccs1)c1ccc2c(c1)OCCO2 | -72.8 | 8.2 | -0.4 | 1.3 | -12.3
CN(C)/C=C(/C(=O)c1ccc(Cl)cc1)S(=O)(=O)c1ccc(Cl)cc1 | -30.5 | 2.3 | · | 6.6 | -9.3
CCN1CCN(CCNC(=O)c2cn(Cc3ccccc3F)nn2)CC1 | -7.3 | 41.5* | · | -0.2 | -4.1
NS(=O)(=O)c1ccc(NC(=O)COC(=O)COc2ccc(Cl)cc2)cc1 | · | · | · | 3.2 | ·
COC(=O)c1ccc(OC)c(CSc2nnc(COc3ccccc3)o2)c1 | -13.9 | 12.5 | -1.1 | 5.2 | -8.5
SMILES | Yeast growth inh | Measles CPE | Phagocyt inh | RAM network inh | Yeast life ext
CC(=O)N(c1ccccc1)c1nc(/C=C/C(=O)Nc2c(C)cc(C)cc2C)cs1 | -34.4 | 13.1 | -9.9 | 1.9 | 0.8
Nc1nonc1C(=O)N/N=C/c1ccc(-c2cccc(C(=O)O)c2)o1 | · | · | · | 3.0 | ·
COc1cc(C2NC(=S)NC(O)(C(F)(F)F)C2C(=O)c2cccs2)cc(OC)c1O (stereo not given) | -11.9 | 31.6* | -2.1 | -0.1 | 1.3
CCC(=O)NC(=S)NNC(=O)c1ccc(OC)cc1 | -16.7 | 2.3 | · | -0.5 | -5.9
Cc1ccc(C(=O)CC(=O)c2cc(Cl)ccc2O)cc1 | -66.5 | 1.5 | -0.4 | 10.1* | -12.1
COc1ccc(COCC(O)CN2CCOCC2)cc1OC (stereo not given) | -30.2 | 6.7 | -1.8 | 0.8 | -7.0
O=C(CCCNS(=O)(=O)c1ccc(Cl)c(Cl)c1)NCCc1ccccn1 | · | · | · | 1.6 | ·
CC(C)CC(CO)N1CCN(C(=O)c2cccc(C(F)(F)F)c2)CCC1=O (stereo not given) | -34.2 | 9.9 | · | 0.5 | -0.5
